Env fusion inh: HIV envelope-mediated fusion inhibition; inhibition, % at 12.3 µM; HeLa-JRFL Env/CEM21 cell fusion, luciferase; 360,000 tested, 1.1% active;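 active = mean replicate inhibition score of at least 50 and every replicate individually at or above 50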
AF4-AF9 inh: blocks AF4 peptide binding to human AF9; inhibition, % at 10 µM; P42568; AID 651704; AlphaScreen, biotin-AF4 peptide binding to FLAG-AF9; 350,000 tested, 0.47% active;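 active = every replicate reaching a set inhibition limit, whatever the replicate mean, cut at about 25% in these data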
Target sequence (P42568 whole entry, looked up): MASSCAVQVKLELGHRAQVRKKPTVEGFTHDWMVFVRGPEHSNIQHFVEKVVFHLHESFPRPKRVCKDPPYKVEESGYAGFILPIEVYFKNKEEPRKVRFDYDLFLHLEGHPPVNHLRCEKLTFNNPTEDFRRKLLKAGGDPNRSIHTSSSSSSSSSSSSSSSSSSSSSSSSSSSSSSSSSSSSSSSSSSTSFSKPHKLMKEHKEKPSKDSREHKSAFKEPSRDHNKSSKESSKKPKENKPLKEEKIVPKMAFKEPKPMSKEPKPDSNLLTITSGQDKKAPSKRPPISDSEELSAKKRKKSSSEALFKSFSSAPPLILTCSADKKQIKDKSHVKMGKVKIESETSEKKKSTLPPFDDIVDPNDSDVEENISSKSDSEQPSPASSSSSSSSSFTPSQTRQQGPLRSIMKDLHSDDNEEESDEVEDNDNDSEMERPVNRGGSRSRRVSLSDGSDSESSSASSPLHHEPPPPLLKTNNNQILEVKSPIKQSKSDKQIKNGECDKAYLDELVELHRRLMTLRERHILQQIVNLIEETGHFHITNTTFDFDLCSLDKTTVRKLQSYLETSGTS
PAX8 inh HTS: PAX8 transcriptional activity inhibition. RMG-I TPO-luciferase reporter, SteadyGlo, 24 h. inhibition, % at 12.6 µM. 360,000 tested, 1.2% active;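 active = mean replicate inhibition at least 60% with every replicate also reaching 60%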;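 also: luciferase light reporting Pax8 driven TPO promoter activity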
FN deposit inh: fibronectin deposition inhibition. AH1F fibroblasts, Alexa488-fibronectin deposition fluorescence, overnight. AID 743247. inhibition, % at 12.6 µM. 350,000 tested, 0.086% active;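 active = mean inhibition across replicates of 30% or more, regardless of how many single replicates reach that level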
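Schedule: 1 h cell adhesion before compound, then overnight fibronectin incubation; test system: AH1F fibroblast monolayer depositing Alexa488-labelled fibronectin into matrix; quantity: 10000 AH1F cells per well; probe or stimulus: fluorescent fibronectin at 24 nM final; signal: fluorescence, ex 485 nm, em 525 nm; evaluation: percent inhibition as loss of matrix-bound fibronectin fluorescence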
EWS-Fli inh: inhibitors of EWS/Fli oncoprotein transcriptional activity. A673 NR0B1-luciferase reporter, viability-normalised. inhibition, % at 12.6 µM. 350,000 tested, 0.67% active. AID 651661;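 active = mean inhibition of at least 50% after viability correction, with every replicate also passing that limit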;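 also: firefly luciferase signal divided by Alamar Blue viability fluorescence both relative to DMSO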
N-glyco inh: N-linked glycosylation inhibition | D54 ERlucT glycosylation luciferase reporter, 24 h; percent of 100 nM tunicamycin response | 360,000 tested, 0.23% active | reporter increase, % at 12.5 µM;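 active = mean luciferase reporter signal, scaled so untreated is 0 and the glycosylation-blocking control 100, at or above a set limit in every replicate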;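 also: luciferase carries N-glycosylation sites so blocking glycosylation raises the light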
Of the large screens only hits and unclear results are named; the others gave an inactive call; [ ] = remark or other dose. An excerpt weighted towards active compounds, which were near 2.5% of everything screened.

C#CC1(O)CCC2C3CCC4=C(CCC(=O)C4)C3CCC21C (stereo not given)	Env fusion inh 62
C[C@H](CO)N1C[C@H](C)[C@H](CN(C)Cc2ccc(C(F)(F)F)cc2)Oc2ccc(NC(=O)Nc3ccccc3)cc2CC1=O	none (no result: PAX8 inh HTS, FN deposit inh, N-glyco inh)
COc1cc(C(CCN2CCOCC2)c2c(OC)cc(OC)c3c2OC(=O)CC3c2ccc(N(C)C)cc2)cc(OC)c1OC (stereo not given)	AF4-AF9 inh 48.7
FC(F)(F)c1nnc2c(Sc3ccc(Cl)cc3)nc3ccccc3n12	PAX8 inh HTS 88, N-glyco inh 30 (no result: AF4-AF9 inh, EWS-Fli inh)
CNc1ccccc1C(C)(C)c1cc(-c2ccc(F)cc2)no1	Env fusion inh 65.6 (no result: AF4-AF9 inh, EWS-Fli inh)
COC(=O)Cc1nnn2c1[C@@H](C)[C@@H](c1ccccc1Br)O[C@@H](C)C2	Env fusion inh 58.9 (no result: N-glyco inh)
CC(C)C[C@H]1CN(CCCC[C@H]2CNC(=O)C(=O)N2CC2CCCCC2)C(=O)C(=O)N1Cc1ccccc1	AF4-AF9 inh 27 (no result: N-glyco inh)
O=C(N/N=C/c1cc(Br)ccc1O)C(=O)Nc1ccccc1OC(F)(F)C(F)F	none (no result: AF4-AF9 inh, PAX8 inh HTS, FN deposit inh, EWS-Fli inh)
Cc1cc(C)nc(Nc2ccc(O)cc2)n1	none
CCOC(=O)C1Nc2ccc(C(F)(F)F)cc2C2c3ccccc3CC12 (stereo not given)	none
COC(=O)[C@H]1[C@H](CO)[C@H]2Cn3c(ccc(-c4ccc(F)cc4)c3=O)[C@H]2N1C	none (no result: Env fusion inh, FN deposit inh, N-glyco inh)
C[C@@H]1CN([C@@H](C)CO)C(=O)c2cccc(NC(=O)c3cnccn3)c2O[C@@H]1CN(C)Cc1ccc(C(F)(F)F)cc1	none (no result: FN deposit inh, N-glyco inh)
COc1ccccc1-c1ccc2c(c1)O[C@H](CN(C)Cc1ccc3c(c1)OCO3)[C@H](C)CN([C@H](C)CO)S2(=O)=O	PAX8 inh HTS 67 (no result: FN deposit inh, N-glyco inh)
CN(C)S(=O)(=O)c1ccc(N2CCCC2)c(C(=O)Nc2ccccc2)c1	N-glyco inh 46.2
CCCNC(=O)C[C@H]1C[C@H]2c3cc(NC(=O)C4CCC4)ccc3O[C@H]2[C@@H](CO)O1	none (no result: Env fusion inh, N-glyco inh)
CCOc1ccc2oc(C(=O)NCC(c3ccco3)N(C)C)c(C)c2c1 (stereo not given)	none
O=C(C[C@@H]1CC[C@H]2[C@@H](COC[C@H](O)CN2Cc2ccc(Oc3ccccc3)cc2)O1)N1CCc2ccccc2C1	PAX8 inh HTS 106 (no result: AF4-AF9 inh, FN deposit inh, N-glyco inh)
C[C@@H]1CCCCO[C@H](CN(C)C(=O)Cc2ccccc2)[C@@H](C)CN([C@@H](C)CO)C(=O)c2cc(NS(=O)(=O)c3ccccc3)ccc2O1	none (no result: N-glyco inh)
CCS(=O)(=O)N1CC2(C1)[C@H](c1ccccc1)[C@@H](CO)N2CC1CCCC1	none (no result: Env fusion inh, FN deposit inh, N-glyco inh)
Cc1ccc(-n2ncc(C(=O)Nc3cc(Cl)cc(Cl)c3)c2C2CCNCC2)cc1C	EWS-Fli inh 62
Cc1ccc(S(=O)(=O)N(C)C[C@H]2Oc3ccc(NC(=O)Cc4cn(C)c5ccccc45)cc3CC(=O)N([C@@H](C)CO)C[C@@H]2C)cc1	none (no result: FN deposit inh, N-glyco inh)
COc1cc(C2c3cc4c(cc3OC(N3CCOCC3)C2C)OCO4)cc(OC)c1OC(C)=O (stereo not given)	none
CCCNc1nc2c(c(=O)n(C)c(=O)n2C)n1CCc1ccccc1	none (no result: AF4-AF9 inh, PAX8 inh HTS, FN deposit inh, EWS-Fli inh)
Cc1c(Cl)cccc1N=Cc1ccc([N+](=O)[O-])s1	N-glyco inh 35 (no result: AF4-AF9 inh, PAX8 inh HTS, EWS-Fli inh)
COc1ccc(CN(C)C[C@@H]2Oc3c(NS(=O)(=O)c4ccc(F)cc4)cccc3C(=O)N([C@@H](C)CO)C[C@H]2C)cc1	none (no result: Env fusion inh, FN deposit inh, N-glyco inh)
CN(C)S(=O)(=O)c1cccc(NC(=O)CSc2nc3c(cc2C#N)C(=O)CC(C)(C)C3)c1	Env fusion inh 70, PAX8 inh HTS inconclusive
C=CCn1c(SCC(=O)Nc2sccc2C(N)=O)nc2sc(C)c(C)c2c1=O	Env fusion inh 57.8 (no result: AF4-AF9 inh, PAX8 inh HTS, EWS-Fli inh)
COc1ccc(S(=O)(=O)Nc2ccc3c(c2)C(=O)N([C@H](C)CO)C[C@@H](C)[C@H](CN(C)Cc2ccc(C(F)(F)F)cc2)OCCCC[C@@H](C)O3)cc1	Env fusion inh 64[16.7 µM] (no result: N-glyco inh)
Cc1nn(-c2ccccc2)c(Cl)c1CN(C(=O)CCl)c1ccc(Cl)cc1	PAX8 inh HTS 100 (no result: EWS-Fli inh)
CCSc1nnc(N2C(=O)CC(c3ccsc3)C3=C2CC(C)(C)CC3=O)s1 (stereo not given)	Env fusion inh 58
CCc1nc2ccc(C(=O)NCc3ccccc3OC)cn2c1N(C)Cc1ccc(N(C)C)cc1	AF4-AF9 inh 26.0
CCOC(=O)C1Nc2ccccc2C2C(O)C(O)CC12 (stereo not given)	AF4-AF9 inh 26
CC1=NN(c2cccc(F)c2)C(=O)/C1=C/c1ccc(N(C)C)cc1	none
C[C@@H]1CN([C@@H](C)CO)C(=O)c2cc(NS(=O)(=O)c3cn(C)cn3)ccc2O[C@@H](C)CCCCO[C@@H]1CN(C)S(=O)(=O)c1ccc(Cl)cc1	none (no result: FN deposit inh, N-glyco inh)
O=C1NC[C@H](Cc2ccccc2)N(C[C@H]2CCCN2C[C@H](Cc2ccccc2)N2C[C@H](Cc3ccc(O)cc3)N(CCc3ccccc3)C(=O)C2=O)C1=O	N-glyco inh 37
OC[C@@H]1[C@H](c2ccc(C#CC3CCCC3)cc2)[C@H]2CN(CCC(F)(F)F)CCCCN12	AF4-AF9 inh 25, EWS-Fli inh 60 (no result: Env fusion inh, FN deposit inh, N-glyco inh)
CCCN(C)C[C@H]1OCCCC[C@@H](C)Oc2ccc(NC(=O)CCC(F)(F)F)cc2C(=O)N([C@@H](C)CO)C[C@H]1C	none (no result: FN deposit inh, N-glyco inh)
COc1cccc(S(=O)(=O)Nc2ccc3c(c2)[C@H]2C[C@H](CC(=O)NCc4ccccc4F)O[C@H](CO)[C@H]2O3)c1	Env fusion inh inconclusive, PAX8 inh HTS 97 (no result: FN deposit inh, N-glyco inh)
COc1cccc(S(=O)(=O)N[C@H]2CC[C@@H](CCN)O[C@@H]2CO)c1	Env fusion inh 68.0[16.7 µM] (no result: N-glyco inh)
O=C(CCl)NCc1cc(-c2ccc(Cl)cc2)no1	PAX8 inh HTS 63.8, EWS-Fli inh 62.1
CCC(=O)N(C)C[C@@H]1Oc2ncc(-c3ccccc3OC)cc2C(=O)N([C@@H](C)CO)C[C@H]1C	none (no result: PAX8 inh HTS, N-glyco inh)
CCCCNC(=O)c1sc2nc(C)cc(COC)c2c1-n1cccc1	none (no result: AF4-AF9 inh, EWS-Fli inh)
COc1ccccc1-c1ccc2c(c1)O[C@@H](CN(C)C)[C@@H](C)CN([C@@H](C)CO)S2(=O)=O	none (no result: PAX8 inh HTS, N-glyco inh)
COc1ccc(C2/C=C\CN(C(=O)C3CC3)[C@H](Cc3ccccc3)C(=O)N2Cc2ccc(F)cc2)cc1 (stereo not given in full)	none (no result: Env fusion inh, AF4-AF9 inh, PAX8 inh HTS, FN deposit inh, EWS-Fli inh)
CCCC#Cc1ccc([C@@H]2[C@H](C#N)N(S(=O)(=O)c3cccc(F)c3)[C@H]2CO)cc1	PAX8 inh HTS 83 (no result: N-glyco inh)
COCCCN(C(=O)c1ccc2ccccc2n1)c1c(N)n(Cc2ccccc2)c(=O)[nH]c1=O	FN deposit inh 37
Cc1ccc(N=c2c([N+](=O)[O-])nn(-c3ccc4c(c3)OCCO4)n2O)cc1F	none
O=C(Nc1ncc([N+](=O)[O-])s1)c1ccco1	none (no result: PAX8 inh HTS, N-glyco inh)
C#CCN(C[C@H]1[C@H](OC(=O)Nc2c(C)noc2C)[C@H](OC(=O)Nc2c(C)noc2C)C[C@@H](C(=O)OC)[C@H]1C(=O)OC)S(=O)(=O)c1ccc(C)cc1	PAX8 inh HTS 97
CNC(C)C#Cc1c(-c2cc(OC)c(OC)c(OC)c2)noc1C (stereo not given)	none
O=C(NCc1ccc2c(c1)OCO2)C(C(=O)c1ccccc1)n1cc(Cl)ccc1=O (stereo not given)	AF4-AF9 inh inconclusive, PAX8 inh HTS 85 (no result: Env fusion inh)
C[C@H]1CCCCO[C@@H](CN(C)S(=O)(=O)c2cn(C)cn2)[C@@H](C)CN([C@@H](C)CO)C(=O)c2cc(NC(=O)Nc3ccc(C(F)(F)F)cc3)ccc2O1	none (no result: AF4-AF9 inh, FN deposit inh, N-glyco inh)
O=[N+]([O-])c1ccccc1/C=C/C=N/Nc1nc(N2CCCCC2)nc(N2CCCCC2)n1	none

Source: PubChem BioAssay
